Data from PMC5002266 (Nuclear medicine and biology, 2016).

Key:
[1] = Biodistribution of 99mTc radiotracer in tumor-bearing mice; format: in vivo, BALB/c nude mice; details: female, BALB/c nude, mouse, iv, 0.1 MBq, total radioactivity
Outline: (§1)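 Female BALB/c nude mice (4–5 weeks, 16–20 g) carried U87MG cells (5 × 10^6, s.c. shoulder flank) and were used at a tumor volume of ~400 mm3 (~10 days). Each received ~0.1 MBq of 99mTc tracer (~2 ng HYNIC conjugate) in saline by tail vein. Five animals were killed per time point (5, 30, 60, 120 min p.i.). Organs were weighed and γ-counted as %ID/g, and tumor-to-background ratios were reported as mean ± SD.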

[2] = feces at 2 h p.i.; ref [14]; cited from earlier work
[3] = tested on: BALB/c nude mice bearing U87MG human glioma xenografts; test: Biodistribution of 99mTc radiotracer in tumor-bearing mice; format: in vivo; details: BALB/c nude mice with U87MG xenografts, mean ± SD, n = 5
Outline: as §1

Metabolism = format: in vivo; details: athymic nude mice (n = 3); ~10 MBq tail vein; feces at 2 h p.i.; radio-HPLC
Outline: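 Athymic nude mice (n = 3) received ~10 MBq tracer i.v. Feces collected at 120 min p.i. were counted, suspended in 20% aqueous acetonitrile, vortexed ~5 min and centrifuged at 8,000 rpm. The supernatant was counted, filtered at 0.20 µm and run on radio-HPLC (C8, 1 mL/min; 25 mM NH4OAc pH 6.8/acetonitrile, isocratic 5 min then gradient to 60% acetonitrile at 20 min).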

integrin αvβ3 = test: Monitoring αvβ3 expression by SPECT/CT in three tumor models; format: in vivo, athymic nu/nu mice; details: SPECT/CT of tumor-bearing athymic nude mice, ~50 MBq
Outline: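 Female athymic nu/nu mice (4–5 weeks) received 5 × 10^6 cells in 0.1 mL saline: U87MG and PC-3 into shoulder flanks, MDA-MB-435 into breast fat pads. At tumor sizes of 0.1–0.5 g, they were given tracer i.v. and imaged on a multi-pinhole (1.0 mm) SPECT/CT at 60 min p.i. under ~3.0% isoflurane. Tumor ROIs came from CT, and activity was converted via a γ-counter-calibrated standard curve to %ID/g, assuming ~1 g/cm3.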

Question: For `N=C(N)NCCC[C@@H]1NC(=O)[C@H](CCCCNC(=O)CCOCCOCCOCCOCCNC(=O)CC[C@H](NC(=O)CCOCCOCCOCCOCCNC(=O)c2ccc(NN)nc2)C(=O)NCCOCCOCCOCCOCCC(=O)NCCCC[C@@H]2NC(=O)[C@@H](Cc3ccccc3)NC(=O)[C@H](CC(=O)O)NC(=O)CNC(=O)[C@H](CCCNC(=N)N)NC2=O)NC(=O)[C@@H](Cc2ccccc2)NC(=O)[C@H](CC(=O)O)NC(=O)CNC1=O` [^99mTc-3P-RGD2, [^99mTc(HYNIC-3P-RGD2)(tricine)(TPPTS)], metal not drawn], which tissue uptake at 2 h ([1]; blood) is on record?
Answer: 0.32 ± 0.06 %ID/g

Question: And the tissue uptake at 0.5 h ([1]; brain)?
Answer: 0.41 ± 0.17 %ID/g

Question: What about the tissue uptake at 1 h ([1]; brain) of the same molecule?
Answer: 0.41 ± 0.05 %ID/g

Question: And the tissue uptake at 2 h ([1]; brain)?
Answer: 0.23 ± 0.09 %ID/g

Question: What about the tissue uptake at 1 h ([1]; eyes) of the same molecule?
Answer: 2.57 ± 0.59 %ID/g

Question: And the tissue uptake at 2 h ([1]; eyes)?
Answer: 2.12 ± 0.86 %ID/g

Question: And the tissue uptake at 0.5 h ([1]; heart)?
Answer: 3.48 ± 0.45 %ID/g

Question: And the tissue uptake at 1 h ([1]; heart)?
Answer: 3.13 ± 0.44 %ID/g

Question: And the tissue uptake at 2 h ([1]; heart)?
Answer: 2.07 ± 0.75 %ID/g

Question: What about the tissue uptake at 0.5 h ([1]; intestine) of the same molecule?
Answer: 4.24 ± 1.54 %ID/g

Question: And the tissue uptake at 1 h ([1]; intestine)?
Answer: 5.45 ± 1.47 %ID/g

Question: And the tissue uptake at 2 h ([1]; intestine)?
Answer: 3.37 ± 1.32 %ID/g

Question: And the tissue uptake at 0.5 h ([1]; kidneys)?
Answer: 32.9 ± 2.94 %ID/g

Question: What about the tissue uptake at 1 h ([1]; kidneys) of the same molecule?
Answer: 24.6 ± 3.59 %ID/g

Question: What about the tissue uptake at 2 h ([1]; kidneys) of the same molecule?
Answer: 19.1 ± 2.6 %ID/g

Question: And the tissue uptake at 0.5 h ([1]; liver)?
Answer: 5.82 ± 0.79 %ID/g

Question: And the tissue uptake at 1 h ([1]; liver)?
Answer: 4.83 ± 0.6 %ID/g

Question: What about the tissue uptake at 2 h ([1]; liver) of the same molecule?
Answer: 4.52 ± 0.76 %ID/g

Question: And the tissue uptake at 0.5 h ([1]; lungs)?
Answer: 4.24 ± 0.87 %ID/g

Question: And the tissue uptake at 1 h ([1]; lungs)?
Answer: 3.5 ± 1.01 %ID/g

Question: What about the tissue uptake at 2 h ([1]; lungs) of the same molecule?
Answer: 2.39 ± 0.71 %ID/g

Question: What about the tissue uptake at 0.5 h ([1]; muscle) of the same molecule?
Answer: 2.25 ± 0.48 %ID/g

Question: What about the tissue uptake at 1 h ([1]; muscle) of the same molecule?
Answer: 1.5 ± 0.49 %ID/g

Question: What about the tissue uptake at 2 h ([1]; muscle) of the same molecule?
Answer: 1.23 ± 0.21 %ID/g

Question: What about the tissue uptake at 0.5 h ([1]; spleen) of the same molecule?
Answer: 5.03 ± 0.45 %ID/g

Question: What about the tissue uptake at 1 h ([1]; spleen) of the same molecule?
Answer: 4.02 ± 0.7 %ID/g

Question: And the tissue uptake at 2 h ([1]; spleen)?
Answer: 3.8 ± 0.5 %ID/g

Question: And the tissue to tissue ratio at 0.5 h ([1]; tumor / blood)?
Answer: 4.33 ± 0.12

Question: What about the tissue to tissue ratio at 1 h ([1]; tumor / blood) of the same molecule?
Answer: 5.86 ± 2.21

Question: And the tissue to tissue ratio at 2 h ([1]; tumor / blood)?
Answer: 12 ± 3.62

Question: What about the tissue to tissue ratio at 0.5 h ([1]; tumor / liver) of the same molecule?
Answer: 1.16 ± 0.54

Question: What about the tissue to tissue ratio at 1 h ([1]; tumor / liver) of the same molecule?
Answer: 1.1 ± 0.54

Question: What about the tissue to tissue ratio at 2 h ([1]; tumor / liver) of the same molecule?
Answer: 0.84 ± 0.1

Question: What about the tissue to tissue ratio at 0.5 h ([1]; tumor / lung) of the same molecule?
Answer: 1.52 ± 0.74

Question: What about the tissue to tissue ratio at 1 h ([1]; tumor / lung) of the same molecule?
Answer: 1.33 ± 0.52

Question: And the tissue to tissue ratio at 2 h ([1]; tumor / lung)?
Answer: 1.74 ± 0.63

Question: What about the tissue to tissue ratio at 0.5 h ([1]; tumor / muscle) of the same molecule?
Answer: 1.85 ± 1.38

Question: And the tissue to tissue ratio at 1 h ([1]; tumor / muscle)?
Answer: 2.25 ± 1.56

Question: What about the tissue to tissue ratio at 2 h ([1]; tumor / muscle) of the same molecule?
Answer: 3.09 ± 0.4

Question: What about the tissue uptake at 0.5 h ([1]; tumor) of the same molecule?
Answer: 6.77 ± 1.3 %ID/g

Question: And the tissue uptake at 1 h ([1]; tumor)?
Answer: 4.62 ± 0.57 %ID/g

Question: And the tissue uptake at 2 h ([1]; tumor)?
Answer: 3.93 ± 0.63 %ID/g

Question: What about the tissue uptake at 0.5 h ([1]; whole blood) of the same molecule?
Answer: 1.54 ± 0.14 %ID/g

Question: And the tissue uptake at 1 h ([1]; whole blood)?
Answer: 0.87 ± 0.1 %ID/g

Question: And the “Radiotracer remaining intact in the feces samples” value [2]?
Answer: 70%

Question: What does the source list for “[^99mTc(HYNIC-4P-RGD3)(tricine)(TPPTS)] (head to tail) [^99mTc-4P-RGD3]”?
Answer: Tumor/Blood ratio ([3]; 5 min p.i.): 1.23 ± 0.34; Tumor/Liver ratio ([3]; 5 min p.i.): 0.55 ± 0.16; Tumor/Lung ratio ([3]; 5 min p.i.): 0.69 ± 0.15; Tumor/Muscle ratio ([3]; 5 min p.i.): 1.80 ± 0.48; Tumor/Blood ratio ([3]; 30 min p.i.): 3.69 ± 0.48; Tumor/Liver ratio ([3]; 30 min p.i.): 0.79 ± 0.11; Tumor/Lung ratio ([3]; 30 min p.i.): 1.07 ± 0.13; Tumor/Muscle ratio ([3]; 30 min p.i.): 2.29 ± 0.34; Tumor/Blood ratio ([3]; 60 min p.i.): 6.21 ± 2.34; Tumor/Liver ratio ([3]; 60 min p.i.): 0.87 ± 0.25; Tumor/Lung ratio ([3]; 60 min p.i.): 1.08 ± 0.25; Tumor/Muscle ratio ([3]; 60 min p.i.): 1.78 ± 0.69; Tumor/Blood ratio ([3]; 120 min p.i.): 8.21 ± 1.71; Tumor/Liver ratio ([3]; 120 min p.i.): 0.70 ± 0.19; Tumor/Lung ratio ([3]; 120 min p.i.): 1.45 ± 0.22; Tumor/Muscle ratio ([3]; 120 min p.i.): 2.79 ± 0.55; Radiotracer remaining intact in the feces sample (Metabolism): More than 95%; Ranking order of tumor uptake values among tumor models (integrin αvβ3): U87MG > MDA-MB-435 >> PC-3
